Data reported in ChEMBL document CHEMBL1250511, “Discovery of pyridazinopyridinones as potent and selective p38 mitogen-activated protein kinase inhibitors” (J Med Chem, 2010).

Legend:
[1] = target: Mitogen-activated protein kinase 14 (Homo sapiens, UniProt Q16539); assay: Inhibition of p38alpha MAP kinase
THP-1 = assay: Antiinflammatory activity in human THP1 cells assessed as inhibition of LPS-induced TNFalpha production after 3 hrs; format: functional, cell-based; details: THP-1, 3 h
Procedure, shortened: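 THP-1 cells (1.5 × 10^6/mL in RPMI 1640, 10% heat-inactivated FBS, 30 μM βME) given 3-fold serial DMSO dilutions of compound, then LPS. Incubation 3 h at 37 °C, 5% CO2. Secreted TNFα measured in medium by MSD electrochemiluminescence. Results expressed as percent of control relative to DMSO (HI) and no-LPS (LO) wells.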

[2] = Antiinflammatory activity in human whole blood cells assessed as inhibition of TNF-alpha-induced IL8 production after 16 to 18 hrs; format: functional, cell-based
Procedure, shortened: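 Heparinized blood from healthy, nonmedicated volunteers (final 50% in RPMI 1640/10% human AB serum) was preincubated 1 h at 37 °C, 5% CO2 with ten-point compound titrations. It was then stimulated with TNFα (final 1 nM) overnight (16-18 h). Plasma IL-8 was measured by MSD ECL sandwich immunoassay.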

[3] = Volume of distribution at steady state in Sprague-Dawley rat at 2 mg/kg, iv; format: ADME, organism-based; set-up: dose 2 mg/kg, route intravenous; details: in vivo, read-out: Vdss
Procedure, shortened: (§1)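 Single iv dose of 2.0 mg/kg, formulated in DMSO.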

[4] = Half life in Sprague-Dawley rat at 2 mg/kg, iv; format: ADME, organism-based; set-up: dose 2 mg/kg, route intravenous; details: in vivo; procedure, shortened: as §1
[5] = AUC in Sprague-Dawley rat at 2 mg/kg, po; format: ADME, organism-based; set-up: dose 2 mg/kg, route oral; details: plasma
[6] = Oral bioavailability in Sprague-Dawley rat at 2 mg/kg; format: ADME, organism-based; details: in vivo
[7] = Clearance in Sprague-Dawley rat at 2 mg/kg, iv; format: ADME, organism-based; set-up: dose 2 mg/kg, route intravenous; details: in vivo; procedure, shortened: as §1
Rattus norvegicus [8] = species: Rattus norvegicus; assay: Antiarthritic activity in Lewis rat assessed as reduction in collagen-induced paw swelling; format: functional
Procedure, shortened: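 Arthritis induced by intradermal porcine type II collagen emulsified 1:1 in incomplete Freund's adjuvant. Animals were grouped at disease onset (10-12 days post-immunization) and dosed orally once daily for 7 days. Paw diameter was measured daily on days 0-7. Area under the paw-swelling curve gave percent inhibition versus vehicle.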

Rattus norvegicus [9] = assay: Antiinflammatory activity in po dosed Lewis rat assessed as inhibition of LPS-induced TNFalpha production administered 1 hrs prior to LPS challenge after 90 mins

Mitogen-activated protein kinase 14, sequence (Q16539 whole entry): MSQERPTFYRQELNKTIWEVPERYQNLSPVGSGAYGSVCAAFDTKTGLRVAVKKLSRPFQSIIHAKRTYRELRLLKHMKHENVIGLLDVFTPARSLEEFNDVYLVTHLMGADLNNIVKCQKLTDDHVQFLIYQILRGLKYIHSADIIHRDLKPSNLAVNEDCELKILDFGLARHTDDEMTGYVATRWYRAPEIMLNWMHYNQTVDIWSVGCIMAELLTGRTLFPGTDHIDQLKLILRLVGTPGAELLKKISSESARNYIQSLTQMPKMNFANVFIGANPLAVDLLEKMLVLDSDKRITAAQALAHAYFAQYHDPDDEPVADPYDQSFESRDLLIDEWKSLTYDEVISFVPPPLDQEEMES

| IC50 [1] [nM] | IC50 (THP-1) [nM] | IC50 [2] [nM] | Structure (SMILES) | other results |
| --- | --- | --- | --- | --- |
| > 1000 | > 2500 | > 2500 | Cc1ccc(C(=O)O)cc1-c1cc2cnnc(-c3ccc(F)cc3F)c2n(C)c1=O |  |
| 6.1 | 49 | 213 | Cn1c(=O)c(Cc2ccc(F)cc2F)cc2cnnc(-c3ccc(F)cc3F)c21 |  |
| 55.8 | 197 | 697 | Cn1c(=O)c(Cc2ccc(F)cc2)cc2cnnc(-c3ccc(F)cc3F)c21 |  |
|  | 107 | 70.5 | Cn1c(=O)c(Oc2ccc(F)cc2F)cc2cnnc(-c3ccc(F)cc3F)c21 |  |
| 78 | 235 | 227 | Cn1c(=O)c(Oc2ccc(F)cc2)cc2cnnc(-c3ccc(F)cc3F)c21 |  |
| 299 | 1140 | 1240 | CN(c1ccc(F)cc1)c1cc2cnnc(-c3ccc(F)cc3F)c2n(C)c1=O |  |
|  | 13.7 | 61.9 | Cn1c(=O)c(Nc2ccc(F)cc2)cc2cnnc(-c3ccc(F)cc3F)c21 |  |
| 0.9 | 4.5 | 11.7 | Cn1c(=O)c(Nc2ccc(F)cc2F)cc2cnnc(-c3ccc(F)cc3F)c21 |  |
|  | > 2500 | > 2500 | Cn1c(=O)c(Nc2ccc(F)cn2)cc2cnnc(-c3ccc(F)cc3F)c21 |  |
|  | 982 | > 2500 | Cn1c(=O)c(Nc2ncc(F)cc2F)cc2cnnc(-c3ccc(F)cc3F)c21 |  |
| 14.5 | 80.5 | 63.3 | Cc1cnc(C(=O)NC2CC2)cc1-c1cc2cnnc(-c3ccc(F)cc3F)c2n(C)c1=O |  |
| 2.6 | 6.3 | 8.3 | Cn1c(=O)c(-c2cc(C(=O)NC3CC3)ccc2Cl)cc2cnnc(-c3ccc(F)cc3F)c21 |  |
| 1.4 | 1.1 | 1.6 | Cc1c(F)cc(C(=O)NC2CC2)cc1-c1cc2cnnc(-c3ccc(F)cc3F)c2n(C)c1=O | Vd [3]: 1.19 L/kg; half-life [4]: 4.66 h; AUC [5]: 6740 ng·h/mL; bioavailability [6]: 55% |
| 3.1 | 14.5 | 27.4 | Cc1ccc(C(=O)NC2(C)CC2)cc1-c1cc2cnnc(-c3ccc(F)cc3F)c2n(C)c1=O |  |
| 2.7 | 2.1 | 1.8 | Cc1ccc(C(=O)NC2CC2)cc1-c1cc2cnnc(-c3ccc(F)cc3F)c2n(C)c1=O | clearance [7]: 3.83 mL/min/kg; Vd [3]: 1.04 L/kg; half-life [4]: 3.06 h; AUC [5]: 7630 ng·h/mL; bioavailability [6]: 86%; ED50 (Rattus norvegicus [8]): 0.03 mg/kg; ED50 (Rattus norvegicus [9]): 0.06 mg/kg |
|  | 24.3 | 30 | CNC(=O)c1ccc(C)c(-c2cc3cnnc(-c4ccc(F)cc4F)c3n(C)c2=O)c1 |  |
| 2.7 | 19.3 | 21.3 | Cc1ccc(C(N)=O)cc1-c1cc2cnnc(-c3ccc(F)cc3F)c2n(C)c1=O |  |
